# Assay outcomes from PubChem.
# H69AR inhibit: blocks growth of human H69AR lung tumor cells. hit rate 6% among 85,000. H69AR lung tumor viability, ATP luminescence, 72 h; stronger effect = lower value. viability, % at 10 µM;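 active = viability at or below 40%; inactive = viability above 40%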;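 also: multidrug resistant small cell line overexpressing MRP-1 efflux transporter; 100% = mean luminescence of untreated control wells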
# Ecoli tolC: E. coli tolC mutant growth inhibition; E. coli BW25113 tolC mutant growth, OD615; growth inhibition, % at 10 µM (by protocol); hit rate 2.2% among 65,000; AID 573;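 active = growth inhibition at or above a cutoff equal to the mean over every tested compound plus 3 SD, cut at about 60% in these data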;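 also: growth measured after 20 h incubation at 37 °C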
#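 Test system: tolC-deleted E. coli BW25113 | Medium: LB with kanamycin 50 µg/mL | Compound dosing: Single concentration, 10 µM final per compound | Schedule: 37 °C, 20 h exposure | Measured by: OD at 615 nm | Evaluation: Percent growth inhibition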
# Jurkat tox 60K: cytotoxic compounds reducing Jurkat cell viability | Jurkat E6.1 viability, ATP luminescence, 48 h | inhibition, % at 4 µM | hit rate 1.2% among 56,000;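 active = inhibition above the mean inhibition of all tested compounds plus 3 SD, cut at about 28% in these data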
# Fibroblast inh: blocks proliferation of human lung fibroblasts; LL 47 human lung fibroblast viability, ATP luminescence; stronger effect = lower value; viability, % at 10 µM; hit rate 1.1% among 85,000; AID 719;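 active = viability at or below 50% in the single dose screen; inactive = viability above 50%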;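 also: compound exposure lasted 72 h before the ATP readout; 100% = median luminescence of untreated cell-only wells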
#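 Signal: luminescent ATP detection, CellTiter-Glo; assay system: LL 47 human lung fibroblasts; input: 1,150 cells/well; incubation: overnight cell rest, 72 h compound treatment at 37 °C; measure: % viability versus median cells-only luminescence; medium: IMEM growth medium with 15% fetal bovine serum; dosing: compound addition at 0.1% DMSO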
# E coli WT exp: E. coli BW25113 growth inhibition, expanded screen. hit rate 0.15% among 98,000. growth inhibition, % at 100 µM. OD600 absorbance. AID 710;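 active = growth inhibition above about 50% at one test dose, limit read from the data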;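 also: growth measured after 20 h incubation at 37 °C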
# HUVEC prolif 384: inhibitors of human endothelial cell proliferation. HUVEC proliferation, CellTiter-Glo luminescence, 72 h; stronger effect = lower value. viability, % at 10 µM (by protocol). hit rate 1.1% among 86,000. AID 648;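 active = viability at or below 30%; inactive = viability above 30%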;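 also: 100% = median luminescence of DMSO-only cell control wells on each plate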
# An asterisk follows results filed as active; / = no result shown. Most compounds without a hit are left out; they make up all but 6.4% or so of the library.
SMILES,H69AR inhibit,Ecoli tolC,Jurkat tox 60K,Fibroblast inh,E coli WT exp,HUVEC prolif 384
COc1ccc(OC)c2c1C(=O)c1ccccc1C2=O,/,/,/,/,2,/
CN(C)S(=O)(=O)n1cnc2ccccc21,95,-18,/,101,5,90
COC(=O)Nc1sc2c(c1C(=O)NCc1ccco1)CCC2,39*,-5,-3,82,-15,76
COc1ccc(-c2nc(C#N)c(NCCCn3ccnc3)o2)cc1OC,91,/,/,109,5,106
CCOC(=O)c1cc(-c2ccccc2)n(CC(=O)O)c1C,108,-4,-6,96,1,104
O=C(COC(=O)Cc1ccc(S(=O)(=O)N2CCCCC2)s1)Nc1ccc2c(c1)OCO2,25*,4,6,103,0,92
Clc1ccc(C2CC(c3ccccc3)Nc3ncnn32)cc1 (centres undefined),28*,23,7,83,11,86
O=C(Nc1ccccc1N1CCCCC1)c1ccccc1F,87,88*,-4,87,2,102
Nc1cc(CN2C(=O)c3ccccc3C2=O)cc(Cl)c1O,34*,11,2,101,9,95
COc1ccc(-c2nnc3n2N=C(c2ccccc2)CS3)cc1OC,54,9,-4,15*,/,32
Cc1c(C(=O)OC2CCCC2)[nH]c2c1C(=O)CC(c1ccco1)C2 (centres undefined),28*,10,100*,55,-1,32
O=S(=O)(CCSc1nc2ccccc2s1)c1nc2ccccc2s1,1.5*,/,/,35*,-10,14*
CCc1ccc2[nH]c(=O)c(CN(Cc3nnnn3C3CCCC3)C3CCCCC3)cc2c1,12*,48,2,/,-7,71
COc1cc(C(=O)N2CCN(c3ccc([N+](=O)[O-])cc3)CC2)ccc1OCc1c(C)noc1C,38*,/,/,99,-10,110
Cc1ccc(S(=O)(=O)n2cnc3ccccc32)cc1,87,/,/,96,/,93
CC(C)n1c(SCC(=O)Nc2nc3ccccc3s2)nc2c1c(=O)n(C)c(=O)n2C,29*,/,/,96,/,69
Cc1cc(NC(=O)CN2CCc3ccccc3C2)nc2c1c(=O)oc1ccccc12,28*,-4,1,86,/,84
OC(CN1CCN(c2cccc(C(F)(F)F)c2)CC1)c1c[nH]c2ccccc12 (centres undefined),2.6*,34,22,58,-2,67
C=CCNC(=O)c1c(N)n(-c2cccc(S(N)(=O)=O)c2)c2nc3ccccc3nc12,59,6,-6,98,-3,96
CCn1nnc(NC(=O)CSc2ccc(Cl)cc2)n1,103,-2,8,98,-3,95
COc1c(Br)cc(Br)cc1/C=N/n1c(C)nnc1C,25*,3,8,71,3,59
COc1ccc(/C=C/C(=O)NCC(=O)N/N=C/c2cc(Br)ccc2OCc2ccccc2)cc1,7.4*,/,/,78,-7,46
O=C(O)c1ccc2c3c(ncnc13)-c1ccccc1C2=O,65,17,6,23*,1,41
CN(C)c1ccc(/C=[N+](\[O-])C(C)(C)/C=N/O)cc1,30*,-11,-5,/,9,97
O=C(N/C=N/OCc1ccc(Cl)cc1Cl)NOCc1c(Cl)cccc1Cl,11*,/,/,87,2,33
SMILES,H69AR inhibit,Ecoli tolC,Jurkat tox 60K,Fibroblast inh,E coli WT exp,HUVEC prolif 384
O=S1(=O)C=C(Sc2nc3ccccc3s2)c2ccccc21,103,22,102*,3.1*,7,12*
O=S(=O)(Nc1nc2ccccc2[nH]1)c1ccc(Cl)cc1,90,18,3,89,-4,80
O=C(CSc1nnnn1-c1ccccc1)N1CCN(C(=O)c2ccco2)CC1,86,-6,-2,100,5,96
O=C(OCC(=O)c1c[nH]c2ccccc12)c1ccco1,91,12,-10,92,8,94
N#Cc1c(C(F)(F)F)cc(-c2ccc(Cl)c(Cl)c2)nc1SCCN1CCOCC1,/,/,/,/,-23,/
O=C(Nc1ccc(Cl)c(C(F)(F)F)c1)c1ccco1,77,98*,8,108,30,83
CSc1nsc(SC)c1NC(=O)N1CCCC1,/,-18,-4,/,5,/
Cc1cc(C)n(-c2nnc(C)n2/N=C/c2ccco2)n1,95,-15,/,100,-1,110
O=C(Nc1cnc2ccccn2c1=O)c1ccc(Cl)cc1,85,/,/,116,8,98
CCN(CC)CCOc1ccc2c(c1)C(=NO)c1cc(OCCN(CC)CC)ccc1-2,50,/,/,3.0*,4,12*
O=S(=O)(Nc1nc2ccccc2nc1NCc1ccco1)c1ccc(Cl)cc1,89,96*,2,91,-5,84
CCOc1ccc(S(=O)(=O)n2cc(-c3ccc(F)cc3)c(N)n2)cc1,97,/,/,106,-8,86
Cc1cccc(-c2noc(CN(C(=O)CCc3ccccc3)C(C)C)n2)c1,94,76*,8,108,0,106
O=C(CSc1c2c(nc3cc(Cl)ccc13)CCCC2)NCc1ccco1,2.2*,/,/,76,8,76
CC1CC(C)CN(C(=O)CCNS(=O)(=O)c2cccs2)C1 (centres undefined),97,/,/,105,/,96
COc1cccc(C2=NOC(C(=O)NCC3CCCO3)C2)c1 (centres undefined),95,-6,-3,92,2,92
O=C(CSc1nc2sc3c(c2c(=O)n1Cc1ccco1)CCC3)N1CCc2ccccc21,29*,2,-9,85,/,93
O=C(Cc1sc(-c2ccccc2)nc1-c1ccccc1)Nc1ccc(Cl)cc1,20*,/,/,67,-12,50
Cc1ccc(OCC(=O)Nc2ccc(-c3nc4ncccc4o3)cc2)c(C)c1,33*,7,-6,97,4,71
N#Cc1ccc(N=c2ssnc2Cl)cc1,2.6*,/,/,82,37,58
CN(c1cccc(NC(=O)COc2ccccc2)c1)S(C)(=O)=O,99,-3,-5,106,-3,91
COc1ccc2cc(C(c3nnnn3C(C)(C)C)N3CCc4ccccc4C3)c(=O)[nH]c2c1 (centres undefined),72,21,5,63,-3,70
CC(=O)NC(Cc1c[nH]c2ccccc12)C(=O)NCc1ccc2c(c1)OCO2 (centres undefined),89,10,6,104,5,93
O=C1CC(c2ccco2)Cc2nc(Nc3nc(-c4ccccc4)c4ccccc4n3)ncc21 (centres undefined),/,-4,-1,25*,-19,55
CN(C)CCCN1c2ccccc2Sc2ccc(Cl)cc21,20*,13,/,44*,35,50
Oc1ccc(Nc2nc(-c3ccc4ccccc4c3)cs2)cc1,19*,/,/,47*,0,55
